In ChEMBL document CHEMBL1127345, “Synthesis, binding properties, and 18F labeling of fluorocarazolol, a high-affinity beta-adrenergic receptor antagonist” (J Med Chem, 1994):

Tests used:
Mus musculus [1] = experiment: The in vivo tissue distribution of mouse brain with Propranolol administration after 10 min, value was fractional dose per fractional body weight of the organ; assay type: ADME, organism-based
Outline: (§1)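 Male CF-1 mice (25–30 g), anesthetised with 2 mg sodium pentobarbital ip 30 min before tracer. Where blocked, propranolol iv via tail vein (0.1 mL of […]; […]) about 30 min before tracer. Tracer given by tail vein, 0.1 mL at 1–2 mCi/mL. Mice killed by cervical dislocation at set times, organs weighed and counted. %ID/g × body weight/100 gives unitless uptake. Heart, brain, blood, lung, kidney, liver and bone n=5; average ± SD.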

Mus musculus [2] = experiment: The in vivo tissue distribution of mouse blood without Propranolol preadministration in 40 min, value was fractional dose per fractional body weight of the organ
Mus musculus [3] = experiment: The in vivo tissue distribution of mouse liver with Propranolol administration after 40 min, value was fractional dose per fractional body weight of the organ; assay type: ADME, organism-based
Outline: (§2)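 Male CF-1 mice (25–30 g), given 2 mg sodium pentobarbital ip 30 min before tracer. Blocked groups received propranolol iv by tail vein, 0.1 mL of 1 mg/mL. About 30 min later, 0.1 mL of [18F]tracer (1–2 mCi/mL) was injected by tail vein. Mice were killed by cervical dislocation at set times, and organs were weighed and counted. Uptake is %ID/g × body weight/100, average ± SD; n=5 for heart, brain, blood, lung, kidney, liver and bone.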

Mus musculus [4] = experiment: The in vivo tissue distribution of mouse heart with Propranolol preadministration in 180 min, value was fractional dose per fractional body weight of the organ; assay type: ADME, organism-based; settings: 3 h; outline: as §2
Mus musculus [5] = experiment: The in vivo tissue distribution of mouse heart without Propranolol preadministration in 90 min, value was fractional dose per fractional body weight of the organ; settings: 1.5 h
Mus musculus [6] = experiment: The in vivo tissue distribution of mouse kidney with Propranolol administration after 10 min, value was fractional dose per fractional body weight of the organ; assay type: ADME, organism-based; outline: as §2
Mus musculus [7] = experiment: The in vivo tissue distribution of mouse kidney with Propranolol administration after 120 min, value was fractional dose per fractional body weight of the organ; assay type: ADME, organism-based; settings: 2 h; outline: as §1
Mus musculus [8] = experiment: The in vivo tissue distribution of mouse heart with Propranolol administration after 120 min, value was fractional dose per fractional body weight of the organ; assay type: ADME, organism-based; settings: 2 h; outline: as §2
Mus musculus [9] = experiment: The in vivo tissue distribution of mouse heart with Propranolol administration after 90 min, value was fractional dose per fractional body weight of the organ; assay type: ADME, organism-based; settings: 1.5 h; outline: as §1
Mus musculus [10] = experiment: The in vivo tissue distribution of mouse liver without Propranolol preadministration in 20 min, value was fractional dose per fractional body weight of the organ
Mus musculus [11] = experiment: The in vivo tissue distribution of mouse liver without Propranolol preadministration in 180 min, value was fractional dose per fractional body weight of the organ; settings: 3 h
Mus musculus [12] = experiment: The in vivo tissue distribution of mouse kidney without Propranolol preadministration in 20 min, value was fractional dose per fractional body weight of the organ
Mus musculus [13] = experiment: The in vivo tissue distribution of mouse brain without Propranolol preadministration in 60 min, value was fractional dose per fractional body weight of the organ; settings: 1 h
Mus musculus [14] = experiment: The in vivo tissue distribution of mouse blood without Propranolol preadministration in 20 min, value was fractional dose per fractional body weight of the organ
Mus musculus [15] = experiment: The in vivo tissue distribution of mouse blood with Propranolol preadministration in 10 min, value was fractional dose per fractional body weight of the organ; assay type: ADME, organism-based
Outline: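 Male CF-1 mice, 25–30 g, anesthetized with 2 mg sodium pentobarbital ip. Propranolol pretreatment was 0.1 mL of 1 mg/mL iv by tail vein. About 30 min later, 0.1 mL of 1–2 mCi/mL [18F]tracer was given by tail vein. Mice were killed by cervical dislocation at set times. Organs were weighed and counted against weighed dose standards. %ID/g × body weight/100 gave fractional dose per fractional body weight. Blood and heart n=5.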

[16] = The in vivo tissue distribution of mouse kidney without Propranolol preadministration in 180 min, value was fractional dose per fractional body weight of the organ; settings: 3 h
Mus musculus [17] = experiment: The in vivo tissue distribution of mouse bone with Propranolol administration after 10 min, value was fractional dose per fractional body weight of the organ; assay type: ADME, organism-based, Bone element; outline: as §1
Mus musculus [18] = experiment: The in vivo tissue distribution of mouse blood with Propranolol administration after 10 min, value was fractional dose per fractional body weight of the organ; assay type: ADME, organism-based; outline: as §1
Mus musculus [19] = experiment: The in vivo tissue distribution of mouse kidney with Propranolol administration after 20 min, value was fractional dose per fractional body weight of the organ; assay type: ADME, organism-based; outline: as §2
Mus musculus [20] = experiment: The in vivo tissue distribution of mouse liver without Propranolol preadministration in 60 min, value was fractional dose per fractional body weight of the organ; settings: 1 h
Mus musculus [21] = experiment: The in vivo tissue distribution of mouse heart with Propranolol administration after 10 min, value was fractional dose per fractional body weight of the organ; assay type: ADME, organism-based
Outline: (§3)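 Male CF-1 mice (25–30 g) anaesthetised with 2 mg sodium pentobarbital ip; blocked group given 0.1 mL of […] propranolol iv via tail vein (200 μg, 6.6 mg/kg), tracer 30 min later. 0.1 mL of 1–2 mCi/mL [18F]-labelled enantiomer iv via tail vein; killed by cervical dislocation, organs weighed and counted against weighed standards. %ID/g × body weight/100 gives unitless uptake; five mice per point (heart, blood, lung, kidney, liver, bone); mean ± SD.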

Mus musculus [22] = experiment: The in vivo tissue distribution of mouse heart without Propranolol preadministration in 40 min, value was fractional dose per fractional body weight of the organ
Mus musculus [23] = experiment: The in vivo tissue distribution of mouse blood with Propranolol administration after 60 min, value was fractional dose per fractional body weight of the organ; assay type: ADME, organism-based; settings: 1 h; outline: as §1
Mus musculus [24] = experiment: The in vivo tissue distribution of mouse bone with Propranolol administration after 20 min, value was fractional dose per fractional body weight of the organ; assay type: ADME, organism-based, Bone element; outline: as §3
Mus musculus [25] = experiment: The in vivo tissue distribution of mouse brain without Propranolol preadministration in 40 min, value was fractional dose per fractional body weight of the organ
Mus musculus [26] = experiment: The in vivo tissue distribution of mouse liver without Propranolol preadministration in 90 min, value was fractional dose per fractional body weight of the organ; settings: 1.5 h
Mus musculus [27] = experiment: The in vivo tissue distribution of mouse blood with Propranolol administration after 180 min, value was fractional dose per fractional body weight of the organ; assay type: ADME, organism-based; settings: 3 h; outline: as §2
Mus musculus [28] = experiment: The in vivo tissue distribution of mouse heart with Propranolol preadministration in 10 min, value was fractional dose per fractional body weight of the organ; assay type: ADME, organism-based; outline: as §1
Mus musculus [29] = experiment: The in vivo tissue distribution of mouse heart with Propranolol preadministration in 120 min, value was fractional dose per fractional body weight of the organ; assay type: ADME, organism-based; settings: 2 h; outline: as §3
Mus musculus [30] = experiment: The in vivo tissue distribution of mouse liver with Propranolol administration after 90 min, value was fractional dose per fractional body weight of the organ; assay type: ADME, organism-based; settings: 1.5 h; outline: as §2

In the case of `CC(C[18F])NC[C@@H](O)COc1cccc2[nH]c3ccccc3c12` (stereo not given in full), the Dose/organ (Mus musculus [1]) is reported as 1.04, the Dose/organ (Mus musculus [2]) is reported as 0.63 and the Dose/organ (Mus musculus [3]) is reported as 2.11. For the same molecule, the Dose/organ (Mus musculus [4]) was 0.14, the Dose/organ (Mus musculus [5]) was 0.46 and the Dose/organ (Mus musculus [6]) was 5.1. For the same molecule, the Dose/organ (Mus musculus [7]) was 0.63, the Dose/organ (Mus musculus [8]) was 0.27 and the Dose/organ (Mus musculus [9]) was 0.48. The Dose/organ (Mus musculus [10]) was 4, the Dose/organ (Mus musculus [11]) was 0.78 and the Dose/organ (Mus musculus [12]) was 4.8. The Dose/organ (Mus musculus [13]) was 0.37, the Dose/organ (Mus musculus [14]) was 0.75 and the Dose/organ (Mus musculus [15]) was 0.57. For the same molecule, the Dose/organ [16] was 0.67, the Dose/organ (Mus musculus [17]) was 0.67 and the Dose/organ (Mus musculus [18]) was 0.92. It also gave a Dose/organ (Mus musculus [19]) of 4.43, a Dose/organ (Mus musculus [20]) of 2.56 and a Dose/organ (Mus musculus [21]) of 1. The Dose/organ (Mus musculus [22]) was 0.76, the Dose/organ (Mus musculus [23]) was 0.63 and the Dose/organ (Mus musculus [24]) was 0.77. For the same molecule, the Dose/organ (Mus musculus [25]) was 0.73, the Dose/organ (Mus musculus [26]) was 1.25 and the Dose/organ (Mus musculus [27]) was 0.09. The Dose/organ (Mus musculus [28]) was 0.93, the Dose/organ (Mus musculus [29]) was 0.28 and the Dose/organ (Mus musculus [30]) was 1.17.
In the case of `CC(C[18F])NC[C@H](O)COc1cccc2[nH]c3ccccc3c12` (stereo not given in full), the Dose/organ (Mus musculus [1]) is reported as 1.23, the Dose/organ (Mus musculus [2]) is reported as 0.69 and the Dose/organ (Mus musculus [3]) is reported as 1.66. For the same molecule, the Dose/organ (Mus musculus [4]) was 0.4, the Dose/organ (Mus musculus [5]) was 0.61 and the Dose/organ (Mus musculus [6]) was 4.18. It also gave a Dose/organ (Mus musculus [7]) of 0.38, a Dose/organ (Mus musculus [8]) of 0.15 and a Dose/organ (Mus musculus [9]) of 0.35. It also gave a Dose/organ (Mus musculus [10]) of 2.54, a Dose/organ (Mus musculus [11]) of 0.88 and a Dose/organ (Mus musculus [12]) of 2.89. For the same molecule, the Dose/organ (Mus musculus [13]) was 0.81, the Dose/organ (Mus musculus [14]) was 0.71 and the Dose/organ (Mus musculus [15]) was 0.56. It also gave a Dose/organ [16] of 0.71, a Dose/organ (Mus musculus [17]) of 0.72 and a Dose/organ (Mus musculus [18]) of 0.39. For the same molecule, the Dose/organ (Mus musculus [19]) was 2.19, the Dose/organ (Mus musculus [20]) was 1.32 and the Dose/organ (Mus musculus [21]) was 1.06. The Dose/organ (Mus musculus [22]) was 0.77, the Dose/organ (Mus musculus [23]) was 0.25 and the Dose/organ (Mus musculus [24]) was 0.86. The Dose/organ (Mus musculus [25]) was 1.09, the Dose/organ (Mus musculus [26]) was 1.09 and the Dose/organ (Mus musculus [27]) was 0.15. It also gave a Dose/organ (Mus musculus [28]) of 1.1, a Dose/organ (Mus musculus [29]) of 0.45 and a Dose/organ (Mus musculus [30]) of 1.39.
